Reference: ChEMBL document CHEMBL4382253, “Isolation and Characterization of Anaephenes A-C, Alkylphenols from a Filamentous Cyanobacterium ( Hormoscilla sp., Oscillatoriales)” (J Nat Prod, 2018)
In brackets after ≈: the same amount, converted by molar mass.

Assays:
[1] = tested on: Staphylococcus aureus; assay: Antibacterial activity against Staphylococcus aureus ATCC 25923 Seattle 1945 measured after overnight incubation; type: functional
Method in brief: (§1)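 Strain precultured overnight in LB broth at 37 °C, then diluted 10^6-fold in fresh medium. 2-fold serial broth microdilution in 96-well plates from 100 μM top concentration, DMSO or water negative control. Triplicate wells. MIC taken as the lowest concentration showing no turbidity.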

[2] = tested on: Saccharomyces cerevisiae; assay: Antifungal activity against Saccharomyces cerevisiae BY4741 measured after overnight incubation by spectrometric method; type: functional
Method in brief: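 Yeast grown overnight in YPD at 30 °C. Cell density set by A660, final 10 × 10^5 cells/mL. 2-fold serial dilution in YPD from 100 μM, DMSO negative control, nystatin positive control starting at 25 μM. Triplicates, overnight incubation.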

[3] = tested on: Bacillus cereus; assay: Antibacterial activity against Bacillus cereus ATCC 10987 NRS 248 measured after overnight incubation; type: functional
Method in brief: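 B. cereus grown overnight in LB broth at 30 °C, diluted 10^6-fold in fresh medium. 2-fold serial broth microdilution in 96-well plates starting at 100 μM, DMSO or water as negative control. Triplicates. MIC is the lowest concentration with no visible turbidity.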

[4] = tested on: HCT-116; assay: Cytotoxicity against human HCT116 cells after 48 hrs by MTT assay; type: functional, cell-based; settings: HCT-116, 48 h
Method in brief: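 Cells kept in DMEM with 10% FBS and 1% antibiotic-antimycotic at 37 °C, 5% CO2. Seeded at 10,000 cells/well, treated after 24 h with a range of concentrations or DMSO. Viability read by MTT after 48 h.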

[5] = tested on: Pseudomonas aeruginosa; assay: Antibacterial activity against Pseudomonas aeruginosa PAO1 ATCC BAA-47 measured after overnight incubation; type: functional; method in brief: as §1
[6] = tested on: Mycobacterium tuberculosis; assay: Antibacterial activity against Mycobacterium tuberculosis H37Ra ATCC 25177 measured after 1 week; type: functional; settings: H37Ra ATCC 25177, 168 h
Method in brief: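 M. tuberculosis H37Ra grown two weeks in Middlebrook 7H9, diluted to OD600 0.01; broth microdilution in 96-well plates, compounds given at 2-fold final concentration in first column then serially diluted 2-fold; DMSO or H2O negative control, streptomycin positive control; triplicates; incubated one week at 37 °C.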

Row | Molecule | MIC [1] [µg/mL] | MIC [2] [µg/mL] | MIC [3] [µg/mL] | IC50 [4] [µM] | MIC [5] [µg/mL] | MIC [6] [µg/mL]
1 | C#CCCC/C=C/CCCCc1cccc(O)c1 | 6.1 (≈ 25.2 µM) | > 24 | 6.1 (≈ 25.2 µM) | 71 | > 24 | > 24
2 | CCC/C=C/CCCCc1cccc(O)c1 | 22 (≈ 101 µM) | > 22 | 11 (≈ 50.4 µM) | 26 | > 22 | > 22
3 | CCC/C=C/C=C/CCc1cccc(O)c1 | 22 (≈ 102 µM) | > 22 | 22 (≈ 102 µM) | > 100 | > 22 | > 22
4 | CN[C@@H]1[C@H](O[C@H]2[C@H](O[C@H]3[C@H](O)[C@@H](O)[C@H](N=C(N)N)[C@@H](O)[C@@H]3N=C(N)N)O[C@@H](C)[C@]2(O)C=O)O[C@@H](CO)[C@H](O)[C@H]1O [STREPTOMYCIN] | – | – | – | – | 6.2 (≈ 10.7 µM) | 3.1 (≈ 5.33 µM)
5 | NYSTATIN | – | 23 | – | – | – | –
6 | O=C(O)c1cn(C2CC2)c2cc(N3CCNCC3)c(F)cc2c1=O [CIPROFLOXACIN] | – | – | 0.03 (≈ 0.0905 µM) | – | – | –
7 | O=C(N[C@H](CO)[C@H](O)c1ccc([N+](=O)[O-])cc1)C(Cl)Cl [CHLORAMPHENICOL] | 4 (≈ 12.4 µM) | – | – | – | – | –
